# Reference: ChEMBL document CHEMBL3045304, “Sesquiterpene lactones with potential use as natural herbicide models. 2. guaianolides” (2000)
# Activity calls are given as the source filed them. The rule behind the calls is not given here.
# Tests used:
# Allium cepa [1] = experiment: Stimulation of hypocotyl length of Allium cepa cv. Valenciana (onion) at 0.1 mM or 1 mM after 7 days relative to untreated control
# Triticum aestivum [2] = experiment: Stimulation of root length of Triticum aestivum cv. Cortex (wheat) at 0.1 mM or 1 mM after 5 days relative to untreated control; assay type: functional
# Summary of the method: (§1)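 Wheat: 10 seeds per dish on filter paper with 5 mL test solution, 5 days in the dark at 25 °C, 10 replicates per concentration. Stock test solutions were 10^-3 or 10^-4 M in 10 mM MES, with lower levels made by dilution, all at pH 6.0. Parallel controls were run. Output is % difference from control.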
# Allium cepa [3] = experiment: Inhibition of hypocotyl length of Allium cepa cv. Valenciana (onion) at 0.1 mM or 1 mM after 7 days relative to untreated control
# Triticum aestivum [4] = experiment: Stimulation of germination of Triticum aestivum cv. Cortex (wheat) at 0.1 mM or 1 mM after 5 days relative to untreated control; assay type: functional
# Summary of the method: as §1
# Lactuca sativa [5] = experiment: Stimulation of hypocotyl length of Lactuca sativa cv. Roman (lettuce) at 0.1 mM or 1 mM after 5 days relative to untreated control; assay type: functional
# Summary of the method: (§2)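 Lettuce and tomato seeds, 25 per dish on filter paper, received 5 mL test solution. Incubation was 5 days in the dark at 25 °C, with four replicates per concentration. Solutions were made at 10^-3 or 10^-4 M in 10 mM MES, diluted serially, and adjusted to pH 6.0. Parallel controls were run. Results are % difference from control.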
# Triticum aestivum [6] = experiment: Inhibition of germination of Triticum aestivum cv. Cortex (wheat) at 0.1 mM or 1 mM after 5 days relative to untreated control; assay type: functional
# Summary of the method: as §1
# Lactuca sativa [7] = experiment: Inhibition of hypocotyl length of Lactuca sativa cv. Roman (lettuce) at 0.1 mM or 1 mM after 5 days relative to untreated control; assay type: functional
# Summary of the method: as §2
# Allium cepa [8] = experiment: Inhibition of germination of Allium cepa cv. Valenciana (onion) at 0.1 mM or 1 mM after 5 days relative to untreated control; assay type: functional
# Solanum lycopersicum [9] = experiment: Inhibition of germination of Solanum lycopersicum cv. Tres Cantos (tomato) at 0.1 mM or 1 mM after 5 days relative to untreated control; assay type: functional
# Summary of the method: as §2
# Allium cepa [10] = experiment: Stimulation of germination of Allium cepa cv. Valenciana (onion) at 0.1 mM or 1 mM after 5 days relative to untreated control; assay type: functional
# Triticum aestivum [11] = experiment: Inhibition of hypocotyl length of Triticum aestivum cv. Cortex (wheat) at 0.1 mM or 1 mM after 5 days relative to untreated control; assay type: functional
# Summary of the method: as §1
# Solanum lycopersicum [12] = experiment: Stimulation of germination of Solanum lycopersicum cv. Tres Cantos (tomato) at 0.1 mM or 1 mM after 5 days relative to untreated control; assay type: functional
# Summary of the method: as §2
# Lepidium sativum [13] = experiment: Inhibition of germination of Lepidium sativum at 0.1 mM or 1 mM after 4 days relative to untreated control
# Allium cepa [14] = experiment: Inhibition of root length of Allium cepa cv. Valenciana (onion) at 0.1 mM or 1 mM after 5 days relative to untreated control; assay type: functional
# Lactuca sativa [15] = experiment: Stimulation of germination of Lactuca sativa cv. Roman (lettuce) at 0.1 mM or 1 mM after 5 days relative to untreated control; assay type: functional
# Summary of the method: as §2
# Lepidium sativum [16] = experiment: Stimulation of root length of Lepidium sativum at 0.1 mM or 1 mM after 5 days relative to untreated control; assay type: functional
# Lactuca sativa [17] = experiment: Inhibition of germination of Lactuca sativa cv. Roman (lettuce) at 0.1 mM or 1 mM after 5 days relative to untreated control; assay type: functional
# Summary of the method: as §2
# Lactuca sativa [18] = experiment: Stimulation of root length of Lactuca sativa cv. Roman (lettuce) at 0.1 mM or 1 mM after 5 days relative to untreated control; assay type: functional
# Summary of the method: as §2
# Lepidium sativum [19] = experiment: Inhibition of hypocotyl length of Lepidium sativum at 0.1 mM or 1 mM after 4 days relative to untreated control
# Solanum lycopersicum [20] = experiment: Inhibition of hypocotyl length of Solanum lycopersicum cv. Tres Cantos (tomato) at 0.1 mM or 1 mM after 5 days relative to untreated control; assay type: functional
# Summary of the method: as §2
# Lactuca sativa [21] = experiment: Inhibition of root length of Lactuca sativa cv. Roman (lettuce) at 0.1 mM or 1 mM after 5 days relative to untreated control; assay type: functional
# Summary of the method: as §2
# Solanum lycopersicum [22] = experiment: Inhibition of root length of Solanum lycopersicum cv. Tres Cantos (tomato) at 0.1 mM or 1 mM after 5 days relative to untreated control; assay type: functional
# Summary of the method: as §2
# Triticum aestivum [23] = experiment: Stimulation of hypocotyl length of Triticum aestivum cv. Cortex (wheat) at 0.1 mM or 1 mM after 5 days relative to untreated control; assay type: functional
# Summary of the method: as §1
# Allium cepa [24] = experiment: Stimulation of root length of Allium cepa cv. Valenciana (onion) at 0.1 mM or 1 mM after 7 days relative to untreated control
# Solanum lycopersicum [25] = experiment: Stimulation of root length of Solanum lycopersicum cv. Tres Cantos (tomato) at 0.1 mM or 1 mM after 5 days relative to untreated control; assay type: functional
# Summary of the method: as §2
# Solanum lycopersicum [26] = experiment: Stimulation of hypocotyl length of Solanum lycopersicum cv. Tres Cantos (tomato) at 0.1 mM or 1 mM after 5 days relative to untreated control; assay type: functional
# Summary of the method: as §2
# Lepidium sativum [27] = experiment: Inhibition of root length of Lepidium sativum at 0.1 mM or 1 mM after 4 days relative to untreated control
# Lepidium sativum [28] = experiment: Stimulation of hypocotyl length of Lepidium sativum at 0.1 mM or 1 mM after 5 days relative to untreated control; assay type: functional
# Triticum aestivum [29] = experiment: Inhibition of root length of Triticum aestivum cv. Cortex (wheat) at 0.1 mM or 1 mM after 5 days relative to untreated control; assay type: functional
# Summary of the method: as §1
SMILES,Activity (Allium cepa [1]),Activity (Triticum aestivum [2]),inhibition (Allium cepa [3]),Activity (Triticum aestivum [4]),Activity (Lactuca sativa [5]),inhibition (INH) (Lactuca sativa [7]),inhibition (Allium cepa [8]),inhibition (Solanum lycopersicum [9]),Activity (Allium cepa [10]),inhibition (Triticum aestivum [11]),Activity (Solanum lycopersicum [12]),Activity (Lepidium sativum [13]),inhibition (Lepidium sativum [13]),inhibition (Allium cepa [14]),Activity (Lactuca sativa [15]),Activity (Lepidium sativum [16]),inhibition (INH) (Lactuca sativa [17]),Activity (Lactuca sativa [18]),inhibition (INH) (Lepidium sativum [19]),inhibition (Solanum lycopersicum [20]),further results
C=C1CC[C@H]2[C@H](CO)C(=O)O[C@@H]2[C@@]2(O)C(=C)[C@H](O)C[C@@H]12,inactive,inactive,inactive,<20%,>40%,>40%,inactive,inactive,inactive,inactive,inactive,inactive,inactive,inactive,20%,>40%,20%,20%,20%,inactive,inhibition (INH) (Triticum aestivum [6]): <20%; inhibition (INH) (Lactuca sativa [21]): 20%; inhibition (Solanum lycopersicum [22]): inactive; Activity (Triticum aestivum [23]): inactive; Activity (Allium cepa [24]): inactive; Activity (Solanum lycopersicum [25]): inactive; Activity (Solanum lycopersicum [26]): inactive; inhibition (INH) (Lepidium sativum [27]): >40%; Activity (Lepidium sativum [28]): 20%; inhibition (Triticum aestivum [29]): inactive
C=C1CC[C@H]2[C@H](C)C(=O)O[C@@H]2[C@@]2(O)C(=C)[C@H](O)C[C@@]12O,inactive,inactive,inactive,inactive,>40%,>40%,inactive,inactive,inactive,inactive,inactive,inactive,inactive,inactive,20%,<20%,20%,>40%,<20%,inactive,inhibition (Triticum aestivum [6]): inactive; inhibition (INH) (Lactuca sativa [21]): >40%; inhibition (Solanum lycopersicum [22]): inactive; Activity (Triticum aestivum [23]): inactive; Activity (Allium cepa [24]): inactive; Activity (Solanum lycopersicum [25]): inactive; Activity (Solanum lycopersicum [26]): inactive; inhibition (INH) (Lepidium sativum [27]): <20%; Activity (Lepidium sativum [28]): <20%; inhibition (Triticum aestivum [29]): inactive
